Results on 15 molecules are retold here after ChEMBL document CHEMBL4765278, “Synthesis of antiplatelet ortho-carbonyl hydroquinones with differential action on platelet aggregation stimulated by collagen or TRAP-6” (Eur J Med Chem, 2020).

Series [1] can be described thus: (§1) Inhibition of collagen-induced platelet aggregation in human platelet preincubated for 5 mins followed by collagen-stimulation and measured after 6 mins by lumi-aggregometric method. The series is classed as functional, tissue-based. The method, boiled down: (§2)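 Light transmission aggregometry of washed human platelets (3x10^8/mL) preincubated 5 min with 2 mM CaCl2 plus compound (0.2 to 200 μM; DMSO 0.2% vehicle). Aggregation induced by TRAP-6 (5 μM) or collagen (1 μg/mL) and followed 6 min. IC50 from dose-response curves, mean ± SEM of three experiments. S.I. = IC50 TRAP-6/IC50 collagen.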

Series [2] is described as follows: (§3) Inhibition of TRAP6-induced platelet aggregation in human platelet preincubated for 5 mins followed by TRAP6-stimulation and measured after 6 mins by lumi-aggregometric method. The series is classed as functional, tissue-based. In a few lines:
as §2

The subject of series [3] is Platelet. The series can be described thus: Cytotoxicity against human Platelet assessed as increase in LDH leakage at 200 uM after 10 mins by LDH assay. Type of series: cell-based. The method, boiled down:
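Washed platelets (3x10^8/mL) incubated 10 min at 37°C with compound (200 μM), then centrifuged 800 x g for 8 min. Supernatant LDH kit read at 490 nm; 10% Triton X-100 served as positive control.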
(LDH leaks from cells whose membrane has failed.)

Series [4] can be described thus: Selectivity index, ratio of IC50 for inhibition of TRAP6-induced platelet aggregation in human platelet to IC50 for inhibition of collagen-induced platelet aggregation in human platelet. Type of series: functional. The method, boiled down:
as §2

The test system of series [5] is Platelet. The series can be described thus: Antiplatelet activity in human Platelet assessed as increase in ROS production at 20 uM by DHE staining based flow cytometric analysis. The series is classed as functional, cell-based. In a few lines: (§4)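 Washed human platelets (5x10^7/mL) exposed to compounds with 10 μM dihydroethidium for 20 min at 37°C; ROS read by flow cytometry. Mean ± SEM of three experiments.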

Series [6] concerns Platelet. The series can be described thus: Antiplatelet activity in human Platelet assessed as inhibition of TRAP6-induced GP2a/3b activation at 2 to 20 uM by flow cytometric analysis. Type of series: functional, cell-based. The note with it: dose 2-20 µM. (In general: In flow cytometry, cells or beads pass a laser one at a time.)
In series [7] the test system is Platelet. The description is as §1. Type of series: functional, tissue-based. The note with it: time 11.0 min. In a few lines:
as §2

In series [8] the test system is Platelet. The series is described as §3. The series is classed as functional, tissue-based. The note with it: time 11.0 min. In a few lines:
as §2

The test system of series [9] is Platelet. Description: Antiplatelet activity in human Platelet assessed as intracellular calcium level at 2 to 20 uM preincubated for 5 mins and measured for 15 sec by Fluo-3-AM staining based assay. The series is classed as functional, cell-based. The note with it: dose 2-20 µM. The method, boiled down:
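Washed platelets (5x10^7/mL) loaded with Fluo-3-AM (0.4 μM) for 30 min at RT, then given vehicle (DMSO 0.2%) or compound for 5 min. Baseline recorded 15 s, then FCCP (1 μM) added and read 60 s more by flow cytometry. Expressed relative to control.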
For orientation: A change in cytosolic calcium serves as a functional read-out for many receptors and channels.

In series [10] the test system is Platelet. Description: Antiplatelet activity in human Platelet assessed as inhibition of TRAP6-induced ATP secretion at 2 to 20 uM by Cell Titer-Glo luminescent cell viability assay. The series is classed as functional, cell-based. The note with it: dose 2-20 µM.
Series [11] deals with Platelet. The series can be described thus: Antiplatelet activity in human Platelet assessed as intracellular NADH level at 2 to 20 uM by fluorescence assay. The note with it: dose 2-20 µM. The series is classed as functional, cell-based. The method, boiled down: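 NAD(P)H autofluorescence in resting washed platelets, excitation 340 nm and emission 428 nm. Mean ± SEM of n=3.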

The subject of series [12] is Platelet. Description: Effect on platelet activation in human collagen/TRAP6-inducrd human Platelet assessed as positive subpopulation cells at 2 to 20 uM by annexin V-FITC staining based flow cytometric analysis. The series is classed as functional, tissue-based. The note with it: dose 2-20 µM. In a few lines:
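Washed platelets (3x10^8/mL) preincubated 5 min with 2 mM CaCl2 plus compound and stimulated with collagen + TRAP-6. Diluted in annexin V binding buffer and stained with annexin V-FITC and anti-CD61-PE for 25 min in the dark; flow cytometry.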

Series [13] has as its system Platelet. Description: Antiplatelet activity in human Platelet assessed as decrease in intracellular ATP level at 20 uM by Cell Titer-Glo luminescent cell viability assay. The series is classed as functional, cell-based. The method, boiled down:
(§5)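 Intraplatelet ATP in resting washed human platelets measured by CellTiter-Glo luminescence following the kit instructions. Mean ± SEM of n=3 experiments.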

A short description of series [14]: Inhibition of collagen-induced platelet aggregation in human platelet preincubated for 5 mins followed by 2 ug/ml collagen-stimulation and measured after 6 mins by lumi-aggregometric method relative to control. The note with it: time 11 min. The series is classed as functional. In a few lines: (§6)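 Washed platelets (3x10^8/mL) preincubated 5 min with 2 mM CaCl2 plus compound, then challenged at maximal agonist level, 10 μM TRAP-6 or 2 collagen as printed. Transmission followed 6 min and compared with DMSO 0.2% control; n=3.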

Series [15] can be described thus: Inhibition of TRAP6-induced platelet aggregation in human platelet preincubated for 5 mins followed by 10 uM TRAP6-stimulation and measured after 6 mins by lumi-aggregometric method relative to control. Type of series: functional. To be noted: time 11 min. The method, boiled down: as §6
The test system of series [16] is Platelet. The series can be described thus: Antiplatelet activity in human Platelet assessed as inhibition of TRAP6-induced p-selectin protein expression at 2 to 20 uM by flow cytometric analysis. The note with it: dose 2-20 µM. Type of series: functional, cell-based.
Series [17] has as its system Platelet. The series can be described thus: Antiplatelet activity in human Platelet assessed as inhibition of TRAP6-induced CD63 expression at 2 to 20 uM by flow cytometric analysis. To be noted: dose 2-20 µM. Type of series: functional, cell-based.
The subject of series [18] is Platelet. Description: Antiplatelet activity in human Platelet assessed as mitochondrial membrane potential loss at 20 uM by TMRM staining based flow cytometric analysis. Type of series: functional, cell-based. In a few lines:
(§7)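 Washed platelets loaded with TMRM (100 nM), then incubated with DMSO 0.2%, compound or FCCP (1 μM) at 37°C for 20 min; ΔΨm by flow cytometry.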

The test system of series [19] is Platelet. The series can be described thus: Antiplatelet activity in human Platelet assessed as ROS production at 2 to 20 uM by DHE staining based flow cytometric analysis. The note with it: dose 2-20 µM. Type of series: functional, cell-based. In a few lines: as §4
Series [20] deals with Platelet. The series can be described thus: Antiplatelet activity in human Platelet assessed as inhibition of collagen-induced p-selectin protein expression at 2 to 20 uM by flow cytometric analysis. The series is classed as functional, cell-based. To be noted: dose 2-20 µM.
In series [21] the test system is Platelet. Description: Antiplatelet activity in human Platelet assessed as intracellular ATP level at 2 to 20 uM by Cell Titer-Glo luminescent cell viability assay. The series is classed as functional, cell-based. The note with it: dose 2-20 µM. The method, boiled down: as §5
Series [22] concerns Platelet. The series can be described thus: Antiplatelet activity in human Platelet assessed as inhibition of collagen-induced ATP secretion at 2 to 20 uM by Cell Titer-Glo luminescent cell viability assay. The series is classed as functional, cell-based. To be noted: dose 2-20 µM.
The test system of series [23] is Platelet. The series can be described thus: Antiplatelet activity in human Platelet assessed as mitochondrial membrane potential loss at 2 to 20 uM by TMRM staining based flow cytometric analysis. Type of series: functional, cell-based. To be noted: dose 2-20 µM. The method, boiled down: as §7
Series [24] has as its system Platelet. Description: Antiplatelet activity in human Platelet assessed as inhibition of collagen-induced GP2a/3b activation at 2 to 20 uM by flow cytometric analysis. The note with it: dose 2-20 µM. The series is classed as functional, cell-based.

Activity calls are given as the source filed them. No cut-off for these calls is given here.

`CC1C=CC(COC(=O)C2CCCCC2)c2c(O)c3c(c(O)c21)C(=O)C=CC3(C)C` (stereo not given): the IC50 in series [1] and in series [2] was over 100 µM in each case. Moreover, the Activity result in series [3] is “Non-Toxic”.

As for `CC1(C)C=CC(=O)c2c(O)ccc(O)c21`, the concentration for half-maximal inhibition (IC50) was 14.3 µM in series [1] and over 100 µM in series [2]. In series [4], the “Ratio IC50” value is on record as 7. The Activity entry in [3] is reported as “Non-Toxic”.

Regarding `CC1(C)C=CC(=O)c2c(O)c3c(c(O)c21)CC=CC3`, the IC50 in series [1] is 20.6 µM; in series [2] it was over 100 µM. The “Ratio IC50” value in series [4] was found to be 4.86. Besides, in series [3], the Activity result is recorded as “Non-Toxic”.

Turning to `O=C1C=CC2(CCCC2)c2c(O)c3c(c(O)c21)CC=CC3`, the IC50 was 25.5 µM in series [1] and over 100 µM in [2]. Besides, the “Ratio IC50” value in series [4] amounted to 3.92. Besides, in series [3], the Activity result is reported as “Non-Toxic”.

Regarding `CCCCCCCC1=CC(C)(C)c2c(O)ccc(O)c2C1=O`, in series [3], the Activity result is recorded as “Toxic”.

As to `CCCCCC1=CC(C)(C)c2c(O)ccc(O)c2C1=O`, in series [3], the Activity entry is reported as “Toxic”.

For the molecule `CCC1(CC)C=CC(=O)c2c(O)c3c(c(O)c21)CC=CC3`, the outcome in series [5], in series [13] and in series [18] was Active. Also, the inhibition entry in series [6], in series [10], in series [16] and in series [17] was “Active” throughout. The inhibition entry in series [7] and in series [8] was “Dose-dependent effect” throughout. The results for the IC50 in series [1] and in [2] were 17.1 µM and 11.9 µM, respectively. Moreover, the result in series [9], in [11] and in series [12] was inactive. In [4], the “Ratio IC50” value came out at 0.69. Also, in series [3], the Activity result was “Non-Toxic”. In addition, the “inhibition (INH)” value in series [14] and in series [15] was 100% throughout.

Regarding `CCCCCCC1=CC(C)(C)c2c(O)ccc(O)c2C1=O`, the Activity entry in [3] is on record as “Toxic”.

As to `Cc1c(C)c(O)c2c(c1O)C(=O)C=CC2(C)C`, the IC50 was 12 µM in series [1] and over 100 µM in series [2]. Moreover, the “Ratio IC50” value in [4] is recorded as 8.35. Moreover, the Activity entry in series [3] is listed as “Non-Toxic”.

Turning to `CC1C=CC(COC(=O)C2CCCCC2)c2c(O)c3c(c(O)c21)C(C)(C)C=CC3=O` (stereo not given), the IC50 in series [1] and in [2] was over 100 µM throughout. Moreover, the Activity result in [3] is “Non-Toxic”.

Regarding `CC1C=CC(CO)c2c(O)c3c(c(O)c21)C(=O)C=CC3(C)C` (stereo not given), the IC50 is 4.38 µM in series [1] and over 100 µM in [2]. Besides, the “Ratio IC50” value in series [4] came out at 22.83. The Activity result in series [3] is given as “Non-Toxic”.

For the molecule `O=C1C=CC2(CCCC2)c2c(O)ccc(O)c21`, the result in series [19], in series [9], in [21], in [11], in series [12] and in series [23] was inactive. The inhibition result in series [20], in series [22] and in series [24] was “Active” throughout. The inhibition entry in [7] and in series [8] was “Dose-dependent effect” in each case. Moreover, the figures for the IC50 in series [1] and in series [2] were 1.77 µM and over 100 µM, respectively. The “Ratio IC50” value in series [4] came out at 56.5. Moreover, in [3], the Activity entry is recorded as “Non-Toxic”. Moreover, the “inhibition (INH)” value in series [14] and in series [15] was 100% throughout.

Regarding `CCCSc1nc(N[C@@H]2C[C@H]2c2ccc(F)c(F)c2)c2nnn([C@@H]3C[C@H](OCCO)[C@@H](O)[C@H]3O)c2n1` [TICAGRELOR], the IC50 in series [1] was 2 µM; in series [2] it was 4 µM. Also, in series [4], the “Ratio IC50” value was determined as 2.

As for `CC1C=CC(CO)c2c(O)c3c(c(O)c21)C(C)(C)C=CC3=O` (stereo not given), the IC50 amounted to 11.5 µM in [1] and 15.8 µM in series [2]. Also, the “Ratio IC50” value in series [4] is reported as 1.37. The Activity result in series [3] is given as “Non-Toxic”.

As for `CCC1(CC)C=CC(=O)c2c(O)ccc(O)c21`, the IC50 in series [1] was determined as 35.3 µM; in series [2] it was 31.9 µM. Further, the “Ratio IC50” value in series [4] was 0.9. In addition, the Activity result in series [3] is recorded as “Non-Toxic”.

The term IC50 denotes the concentration needed to halve the response being measured.
